Measurements taken from ChEMBL document CHEMBL3272198, “Preparation and in vitro antifungal activities of some quinolizidine derived hemiaminals and beta-tert-amino sulfides” (1976).
The source made the active and inactive calls. The calls are words filed in the database; no cut-off is given here.

Tests used:
Format in all cases: functional
[1] = test system: Histoplasma capsulatum; test: Antifungal activity against Histoplasma capsulatum Darling isolate 1098 at 80 ug/ml after 1 week (reference value: 12 mm); settings: Darling isolate 1098, 168 h, read-out: DIZ
[2] = test system: Histoplasma capsulatum; test: Antifungal activity against Histoplasma capsulatum Darling isolate 1106 at 80 ug/ml after 2 weeks (reference value: 25 mm); settings: Darling isolate 1106, 336 h, read-out: DIZ
[3] = test system: Blastomyces dermatitidis; test: Antifungal activity against Blastomyces dermatitidis Gilchrist & Stokes isolate 1107 at 10 ug/ml after 1 week (reference value: 20 mm)
Summary of the method: (§1)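 Mycelial phase grown on Sabouraud dextrose agar at 25°C. Agar pH was set to 6 before the test solution was added and was 5.0-5.5 after. Test solutions contained HOAc and Me2SO, and solvent and blank controls were included. Each quadrant was center-inoculated with a 2 × 2 mm piece of a 2-week-old mycelial culture. Colony diameter was measured weekly for 3 weeks and reported as total increments (mm). Duplicates were run.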

[4] = test system: Histoplasma capsulatum; test: Antifungal activity against Histoplasma capsulatum Darling isolate 1106 at 40 ug/ml after 3 weeks (reference value: 31 mm); settings: Darling isolate 1106, 504 h, read-out: DIZ
[5] = test system: Histoplasma capsulatum; test: Antifungal activity against Histoplasma capsulatum Darling isolate 1106 at 40 ug/ml after 2 weeks (reference value: 25 mm); settings: Darling isolate 1106, 336 h, read-out: DIZ
[6] = test system: Histoplasma capsulatum; test: Antifungal activity against Histoplasma capsulatum Darling isolate 1106 at 100 ug/ml after 2 weeks (reference value: 25 mm); settings: Darling isolate 1106, 336 h, read-out: DIZ
[7] = test system: Histoplasma capsulatum; test: Antifungal activity against Histoplasma capsulatum Darling isolate 1106 at 60 ug/ml after 2 weeks (reference value: 25 mm); settings: Darling isolate 1106, 336 h, read-out: DIZ
[8] = test system: Blastomyces dermatitidis; test: Antifungal activity against Blastomyces dermatitidis Gilchrist & Stokes isolate 1107 at 60 ug/ml after 2 weeks (reference value: 35 mm); settings: Gilchrist & Stokes isolate 1107, 336 h, read-out: DIZ; summary of the method: as §1
[9] = test system: Blastomyces dermatitidis; test: Antifungal activity against Blastomyces dermatitidis Gilchrist & Stokes isolate 1099 at 40 ug/ml after 3 weeks (reference value: 34 mm); settings: Gilchrist & Stokes isolate 1099, 504 h, read-out: DIZ; summary of the method: as §1
[10] = test system: Blastomyces dermatitidis; test: Antifungal activity against Blastomyces dermatitidis Gilchrist & Stokes isolate 1107 at 80 ug/ml after 3 weeks (reference value: 40 mm); settings: Gilchrist & Stokes isolate 1107, 504 h, read-out: DIZ; summary of the method: as §1
[11] = test system: Blastomyces dermatitidis; test: Antifungal activity against Blastomyces dermatitidis Gilchrist & Stokes isolate 1099 at 100 ug/ml after 3 weeks (reference value: 34 mm); settings: Gilchrist & Stokes isolate 1099, 504 h, read-out: DIZ; summary of the method: as §1
[12] = test system: Blastomyces dermatitidis; test: Antifungal activity against Blastomyces dermatitidis Gilchrist & Stokes isolate 1099 at 10 ug/ml after 2 weeks (reference value: 27 mm); settings: Gilchrist & Stokes isolate 1099, 336 h, read-out: DIZ; summary of the method: as §1
[13] = test system: Histoplasma capsulatum; test: Antifungal activity against Histoplasma capsulatum Darling isolate 1098 at 10 ug/ml after 2 weeks (reference value: 21 mm); settings: Darling isolate 1098, 336 h, read-out: DIZ
[14] = test system: Histoplasma capsulatum; test: Antifungal activity against Histoplasma capsulatum Darling isolate 1106 at 40 ug/ml after 1 week (reference value: 14 mm); settings: Darling isolate 1106, 168 h, read-out: DIZ
[15] = test system: Histoplasma capsulatum; test: Antifungal activity against Histoplasma capsulatum Darling isolate 1098 at 80 ug/ml after 2 weeks (reference value: 21 mm); settings: Darling isolate 1098, 336 h, read-out: DIZ
[16] = test system: Blastomyces dermatitidis; test: Antifungal activity against Blastomyces dermatitidis Gilchrist & Stokes isolate 1099 at 20 ug/ml after 1 week (reference value: 14 mm); summary of the method: as §1
[17] = test system: Histoplasma capsulatum; test: Antifungal activity against Histoplasma capsulatum Darling isolate 1098 at 20 ug/ml after 1 week (reference value: 12 mm); settings: Darling isolate 1098, 168 h, read-out: DIZ
[18] = test system: Histoplasma capsulatum; test: Antifungal activity against Histoplasma capsulatum Darling isolate 1106 at 20 ug/ml after 1 week (reference value: 14 mm); settings: Darling isolate 1106, 168 h, read-out: DIZ
[19] = test system: Histoplasma capsulatum; test: Antifungal activity against Histoplasma capsulatum Darling isolate 1098 at 20 ug/ml after 2 weeks (reference value: 21 mm); settings: Darling isolate 1098, 336 h, read-out: DIZ
[20] = test system: Histoplasma capsulatum; test: Antifungal activity against Histoplasma capsulatum Darling isolate 1098 at 10 ug/ml after 3 weeks (reference value: 28 mm); settings: Darling isolate 1098, 504 h, read-out: DIZ
[21] = test system: Histoplasma capsulatum; test: Antifungal activity against Histoplasma capsulatum Darling isolate 1098 at 100 ug/ml after 2 weeks (reference value: 21 mm); settings: Darling isolate 1098, 336 h, read-out: DIZ
[22] = test system: Histoplasma capsulatum; test: Antifungal activity against Histoplasma capsulatum Darling isolate 1106 at 80 ug/ml after 3 weeks (reference value: 31 mm); settings: Darling isolate 1106, 504 h, read-out: DIZ
[23] = test system: Blastomyces dermatitidis; test: Antifungal activity against Blastomyces dermatitidis Gilchrist & Stokes isolate 1099 at 80 ug/ml after 2 weeks (reference value: 27 mm)
[24] = test system: Blastomyces dermatitidis; test: Antifungal activity against Blastomyces dermatitidis Gilchrist & Stokes isolate 1107 at 60 ug/ml after 3 weeks (reference value: 40 mm); settings: Gilchrist & Stokes isolate 1107, 504 h, read-out: DIZ; summary of the method: as §1
[25] = test system: Blastomyces dermatitidis; test: Antifungal activity against Blastomyces dermatitidis Gilchrist & Stokes isolate 1107 at 10 ug/ml after 3 weeks (reference value: 40 mm); settings: Gilchrist & Stokes isolate 1107, 504 h, read-out: DIZ; summary of the method: as §1
[26] = test system: Histoplasma capsulatum; test: Antifungal activity against Histoplasma capsulatum Darling isolate 1098 at 60 ug/ml after 3 weeks (reference value: 28 mm); settings: Darling isolate 1098, 504 h, read-out: DIZ
[27] = test system: Blastomyces dermatitidis; test: Antifungal activity against Blastomyces dermatitidis Gilchrist & Stokes isolate 1099 at 60 ug/ml after 1 week (reference value: 14 mm)
[28] = test system: Histoplasma capsulatum; test: Antifungal activity against Histoplasma capsulatum Darling isolate 1106 at 20 ug/ml after 2 weeks (reference value: 25 mm); settings: Darling isolate 1106, 336 h, read-out: DIZ
[29] = test system: Histoplasma capsulatum; test: Antifungal activity against Histoplasma capsulatum Darling isolate 1098 at 60 ug/ml after 2 weeks (reference value: 21 mm); settings: Darling isolate 1098, 336 h, read-out: DIZ
[30] = test system: Histoplasma capsulatum; test: Antifungal activity against Histoplasma capsulatum Darling isolate 1098 at 10 ug/ml after 1 week (reference value: 12 mm); settings: Darling isolate 1098, 168 h, read-out: DIZ
[31] = test system: Blastomyces dermatitidis; test: Antifungal activity against Blastomyces dermatitidis Gilchrist & Stokes isolate 1099 at 80 ug/ml after 3 weeks (reference value: 34 mm); settings: Gilchrist & Stokes isolate 1099, 504 h, read-out: DIZ; summary of the method: as §1
[32] = test system: Histoplasma capsulatum; test: Antifungal activity against Histoplasma capsulatum Darling isolate 1106 at 10 ug/ml after 1 week (reference value: 14 mm); settings: Darling isolate 1106, 168 h, read-out: DIZ
[33] = test system: Histoplasma capsulatum; test: Antifungal activity against Histoplasma capsulatum Darling isolate 1098 at 40 ug/ml after 2 weeks (reference value: 21 mm); settings: Darling isolate 1098, 336 h, read-out: DIZ
[34] = test system: Blastomyces dermatitidis; test: Antifungal activity against Blastomyces dermatitidis Gilchrist & Stokes isolate 1107 at 40 ug/ml after 2 weeks (reference value: 35 mm); settings: Gilchrist & Stokes isolate 1107, 336 h, read-out: DIZ; summary of the method: as §1
[35] = test system: Blastomyces dermatitidis; test: Antifungal activity against Blastomyces dermatitidis Gilchrist & Stokes isolate 1099 at 100 ug/ml after 2 weeks (reference value: 27 mm)
[36] = test system: Blastomyces dermatitidis; test: Antifungal activity against Blastomyces dermatitidis Gilchrist & Stokes isolate 1107 at 100 ug/ml after 2 weeks (reference value: 35 mm); settings: Gilchrist & Stokes isolate 1107, 336 h, read-out: DIZ; summary of the method: as §1
[37] = test system: Blastomyces dermatitidis; test: Antifungal activity against Blastomyces dermatitidis Gilchrist & Stokes isolate 1107 at 100 ug/ml after 3 weeks (reference value: 40 mm); settings: Gilchrist & Stokes isolate 1107, 504 h, read-out: DIZ; summary of the method: as §1
[38] = test system: Blastomyces dermatitidis; test: Antifungal activity against Blastomyces dermatitidis Gilchrist & Stokes isolate 1099 at 100 ug/ml after 1 week (reference value: 14 mm)
[39] = test system: Blastomyces dermatitidis; test: Antifungal activity against Blastomyces dermatitidis Gilchrist & Stokes isolate 1107 at 100 ug/ml after 1 week (reference value: 20 mm)
[40] = Gilchrist & Stokes isolate 1107, 168 h, read-out: DIZ
[41] = Gilchrist & Stokes isolate 1099, 168 h, read-out: DIZ
[42] = Gilchrist & Stokes isolate 1099, 336 h, read-out: DIZ

SMILES	zone of inhibition at 80 µg/mL [1]	zone of inhibition at 80 µg/mL [2]	zone of inhibition at 40 µg/mL [4]	zone of inhibition at 40 µg/mL [5]	zone of inhibition at 100 µg/mL [6]	zone of inhibition at 60 µg/mL [7]	zone of inhibition at 60 µg/mL [8]	zone of inhibition at 40 µg/mL [9]	zone of inhibition at 80 µg/mL [10]	zone of inhibition at 100 µg/mL [11]	zone of inhibition at 10 µg/mL [12]	zone of inhibition at 10 µg/mL [13]	zone of inhibition at 40 µg/mL [14]	zone of inhibition at 80 µg/mL [15]	zone of inhibition at 20 µg/mL [17]	zone of inhibition at 20 µg/mL [18]	zone of inhibition at 20 µg/mL [19]	zone of inhibition at 10 µg/mL [20]	zone of inhibition at 100 µg/mL [21]	zone of inhibition at 80 µg/mL [22]	other results
C[C@@H]1[C@H](O)[C@@H](C)/C=C/C=C/C=C/C=C/C=C/C=C/C=C/[C@H](O[C@@H]2O[C@H](C)[C@@H](O)[C@H](N)[C@@H]2O)C[C@@H]2O[C@](O)(C[C@@H](O)C[C@@H](O)[C@H](O)CC[C@@H](O)C[C@@H](O)CC(=O)O[C@H]1C)C[C@H](O)[C@H]2C(=O)O [AMPHOTERICIN B]	4 mm	7 mm	13 mm	9 mm	6 mm	9 mm	10 mm	4 mm	15 mm	2 mm	6 mm	14 mm	6 mm	10 mm	8 mm	6 mm	12 mm	19 mm	8 mm	12 mm	Activity [3]: inactive; Activity [16]: Active; Activity [23]: Active; zone of inhibition at 60 µg/mL [24]: 14 mm; zone of inhibition at 10 µg/mL [25]: 15 mm; zone of inhibition at 60 µg/mL [26]: 13 mm; Activity [27]: Active; zone of inhibition at 20 µg/mL [28]: 7 mm; zone of inhibition at 60 µg/mL [29]: 9 mm; zone of inhibition at 10 µg/mL [30]: 8 mm; zone of inhibition at 80 µg/mL [31]: 2 mm; zone of inhibition at 10 µg/mL [32]: 7 mm; zone of inhibition at 40 µg/mL [33]: 11 mm; zone of inhibition at 40 µg/mL [34]: 14 mm; Activity [35]: Active; zone of inhibition at 100 µg/mL [36]: 6 mm; zone of inhibition at 100 µg/mL [37]: 11 mm; Activity [38]: Active; Activity [39]: Active
CS[C@@]1(C)CC[C@@H]2CCCCN2C1O (stereo partly drawn)	9 mm	19 mm	28 mm	21 mm	17 mm	19 mm	31 mm	34 mm	40 mm	33 mm	28 mm	20 mm	10 mm	18 mm	10 mm	11 mm	18 mm	31 mm	15 mm	26 mm	zone of inhibition at 10 µg/mL [3, 40]: 20 mm; zone of inhibition at 20 µg/mL [16, 41]: 15 mm; zone of inhibition at 80 µg/mL [23, 42]: 25 mm; zone of inhibition at 60 µg/mL [24]: 40 mm; zone of inhibition at 10 µg/mL [25]: 40 mm; zone of inhibition at 60 µg/mL [26]: 30 mm; zone of inhibition at 60 µg/mL [27, 41]: 13 mm; zone of inhibition at 20 µg/mL [28]: 20 mm; zone of inhibition at 60 µg/mL [29]: 18 mm; zone of inhibition at 10 µg/mL [30]: 11 mm; zone of inhibition at 80 µg/mL [31]: 33 mm; zone of inhibition at 10 µg/mL [32]: 11 mm; zone of inhibition at 40 µg/mL [33]: 19 mm; zone of inhibition at 40 µg/mL [34]: 33 mm; zone of inhibition at 100 µg/mL [35, 42]: 25 mm; zone of inhibition at 100 µg/mL [36]: 31 mm; zone of inhibition at 100 µg/mL [37]: 40 mm; zone of inhibition at 100 µg/mL [38, 41]: 13 mm; zone of inhibition at 100 µg/mL [39, 40]: 16 mm
